Measurements taken from ChEMBL document CHEMBL1126755, “Anticonvulsant activities of some arylsemicarbazones displaying potent oral activity in the maximal electroshock screen in rats accompanied by high protection indices” (J Med Chem, 1993).

Tests used:
[1] = Toxic dose determined as neurotoxicity, 1 h after oral dosing in rat; assay type: toxicity, organism-based; conditions: in vivo
In short: (§1)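 Oral dosing in rats, with MES protection or neurotoxicity assessed at the stated time. ED50 or TD50 (mg/kg) given with 95% CI, slope and SE. Testing done by NINDS under its reported procedures.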

[2] = Protective index is the ratio of TD50 and ED50 in maximal electroshock anticonvulsant screen test; assay type: functional
In short: (§2)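 Protection index is TD50/ED50, taken from intraperitoneal mouse data for the MES and scPTZ screens respectively, or from oral rat MES data.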

Mus musculus [3] = test: Ability to prevent seizures induced by subcutaneous injection of bicuculline, after 1 hr in mice; assay type: functional; conditions: sc
In short: (§3)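 Mice dosed intraperitoneally at various doses, then bicuculline 2.7 mg/kg given subcutaneously and protection noted. ED50 with 95% CI, slope and SE obtained using eight animals per dose; otherwise two, seven or eight mice per dose. Screening run by NINDS per its reported procedures.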

Mus musculus [4] = test: Effective dose for protection against seizures induced in the maximal electroshock anticonvulsant screen test after intraperitoneal injection in mice; assay type: functional; conditions: ip
In short: (§4)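 Mice received compound intraperitoneally, with quantitative evaluation in the MES, scPTZ and neurotoxicity screens at the tabulated time. ED50 or TD50 (mg/kg) reported with 95% CI, slope and SE. Testing done by NINDS under its reported procedures.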

Rattus norvegicus [5] = test: Effective dose for protection against seizures induced in the maximal electroshock anticonvulsant screen test 1 hr after oral dosing in rat; assay type: functional; in short: as §1
Mus musculus [6] = test: Ability to prevent seizures induced by subcutaneous injection of picrotoxin, after 1 hr in mice; assay type: functional; conditions: sc
In short: (§5)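 Mice received various intraperitoneal doses of compound, then subcutaneous picrotoxin at 2.5 mg/kg. Protection from seizures was scored. ED50 values use eight mice per dose and are given with 95% CI, slope and SE.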

[7] = Protective index is the ratio of TD50 and ED50 in subcutaneous pentylenetetrazole screen test; assay type: functional; in short: as §2
[8] = Toxic dose determined as neurotoxicity, 0.25 hr after intraperitoneal injection in mice.; assay type: toxicity, organism-based; conditions: mouse, in vivo, ip; in short: as §4
Mus musculus [9] = test: Effective dose for protection against seizures induced in the subcutaneous pentylenetetrazole screen test in mice; assay type: functional; conditions: sc; in short: as §4
[10] = Protective index is the ratio of TD50 in neurotoxicity screen test and ED50 in MES screen test
Mus musculus [11] = test: Ability to prevent seizures induced by subcutaneous injection of bicuculline, after 0.25 hr in mice; assay type: functional; conditions: sc; in short: as §3
Mus musculus [12] = test: Ability to prevent seizures induced by subcutaneous injection of picrotoxin, after 0.25 hr in mice; assay type: functional; conditions: sc; in short: as §5
[13] = Neurotoxicity was determined, 1 hr after oral dosing in rat.; assay type: toxicity, organism-based; conditions: in vivo; in short: as §1
Rattus norvegicus [14] = test: Neurotoxicity was determined, of 0.25, 0.5, 1, 2 and 4 h, after 300 mg/kg oral dosing in rat.; assay type: toxicity, organism-based; set-up: dose 300 mg/kg, route oral; conditions: in vivo
In short: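 Rats given 300 mg/kg orally and checked for neurotoxicity 0.25, 0.5, 1, 2 and 4 h later, using two animals per time point. Testing done by NINDS.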

[15] = Neurotoxicity was determined, 1 hr after oral dosing in rat; assay type: toxicity, organism-based; conditions: in vivo; in short: as §1
[16] = Neurotoxicity was determined, 0.25 hr after intraperitoneal injection in mice.; assay type: toxicity, organism-based; conditions: mouse, in vivo, ip; in short: as §4
Mus musculus [17] = test: Ability to prevent seizures induced by subcutaneous injection of bicuculline, after 4 hr in mice; assay type: functional; conditions: sc; in short: as §3
[18] = Toxic dose determined neurotoxicity, 1 hr after oral dosing in rat; assay type: toxicity, organism-based; conditions: in vivo
In short: (§6)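 Rats were dosed orally, with the NINDS programme running the tests by its reported procedures. MES protection (ED50) and neurotoxicity (TD50) were measured at timed intervals after dosing. Each value is given as a dose-response ED50 or TD50 in mg/kg with 95% CI, slope and SE.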

[19] = Toxic dose determined as neurotoxicity, 0.25 hr after intraperitoneal injection in mice; assay type: toxicity, organism-based; conditions: mouse, in vivo, ip
In short: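 Mice received the compound by intraperitoneal injection, with the NINDS programme running the test by its reported procedures. Neurotoxicity was assessed at set times after dosing. TD50 is given in mg/kg with 95% CI, slope and SE.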

Rattus norvegicus [20] = test: Ability to protect against seizures induced in the maximal electro shock (MES) screen test 1 hr after oral dosing in rat; assay type: functional; in short: as §6
Rattus norvegicus [21] = test: Ability to protect against seizures induced in the maximal electro shock (MES) screen,test1 hr after oral dosing in rat.; assay type: functional; in short: as §1

| Compound | Ratio [2] | ED50 (Mus musculus [4]) | ED50 (Rattus norvegicus [5]) | Ratio [7] | ED50 (Mus musculus [9]) | Ratio [10] | ED50 (Mus musculus [11]) | ED50 (Mus musculus [12]) | TD50 at 1 h [13] | TD50 at 0.25 h [16] | also measured |
| --- | --- | --- | --- | --- | --- | --- | --- | --- | --- | --- | --- |
| NC(=O)N/N=C/c1cccc(Cl)c1 | > 5.53 | 90.4 mg/kg | 24.4 mg/kg | >2.82 | 177 mg/kg | > 20.5 |  |  |  |  | TD50 at 1 h [1]: > 500 mg/kg; ED50 (Mus musculus [3]): > 500 mg/kg; ED50 (Mus musculus [6]): 200 mg/kg; TD50 at 0.25 h [8]: > 500 mg/kg |
| CCCCC/C(=N\NC(N)=O)c1ccccc1 |  |  | 32.6 mg/kg |  |  | > 15.3 | 363 mg/kg | 230 mg/kg | > 500 mg/kg |  |  |
| CC/C(=N\NC(N)=O)c1ccccc1 |  |  | 32.8 mg/kg |  |  | 12.3 | > 100 mg/kg | 128 mg/kg | 404 mg/kg |  |  |
| COc1ccc(/C=N/NC(N)=O)cc1 |  |  |  |  |  |  |  |  |  |  | TD50 (Rattus norvegicus [14]): No activity |
| NC(=O)N/N=C/c1ccc(Cl)cc1Cl |  |  | 43.1 mg/kg |  |  | > 11.6 |  |  | > 500 mg/kg |  |  |
| NC(=O)N/N=C/c1ccccc1Cl |  |  | 38.8 mg/kg |  |  | > 12.9 |  |  | > 500 mg/kg |  |  |
| NC(=O)N/N=C/c1ccc(Cl)cc1 | 3.37 | 74.8 mg/kg | 18.6 mg/kg | 1.87 | 135 mg/kg | > 26.9 | > 300 mg/kg | 146 mg/kg |  | 252 mg/kg | TD50 at 1 h [15]: > 500 mg/kg |
| NC(=O)N/N=C/c1c(Cl)cccc1Cl |  |  | 59 mg/kg |  |  | 2.18 |  |  | 129 mg/kg |  |  |
| NC(=O)N/N=C/c1ccc(Cl)c(Cl)c1 | > 3.43 | 146 mg/kg | 20.2 mg/kg |  | > 500 mg/kg | > 24.8 |  |  | > 500 mg/kg | > 500 mg/kg | ED50 (Mus musculus [17]): > 500 mg/kg |
| CC(C)/C(=N\NC(N)=O)c1ccccc1 |  |  | 43.3 mg/kg |  |  | 5.66 |  |  | 245 mg/kg |  |  |
| NC(=O)NN=C(c1ccccc1)c1ccccc1 [DIPHENYLSEMICARBAZONE] | 1.91 | 47 mg/kg | 22.9 mg/kg | 1.18 | 76.2 mg/kg | 10.3 | > 100 mg/kg |  | 235 mg/kg | 89.7 mg/kg |  |
| C/C(=N/N=C(\N)S)c1ccc(Cl)cc1 [P-CHLOROPHENYL(METHYL)THIOSEMICARBAZONE] | 0.39 | 60.4 mg/kg |  | 0.34 | 69.6 mg/kg | 7.67 |  |  |  |  | TD50 at 1 h [18]: 119 mg/kg; TD50 at 0.25 h [19]: 23.8 mg/kg; ED50 (Rattus norvegicus [20]): 15.5 mg/kg |
| CCCC/C(=N\NC(N)=O)c1ccccc1 [PHENYL(BUTYL)SEMICARBAZONE] | 1.81 | 58.3 mg/kg | 59.5 mg/kg | 0.97 | 108 mg/kg | > 8.41 |  |  | > 500 mg/kg | 106 mg/kg |  |
| CC(=NNC(N)=O)c1ccccc1 [PHENYL(METHYL)SEMICARBAZONE] | 2.34 | 35.1 mg/kg | 20.2 mg/kg | 1.05 | 78.5 mg/kg | 13.2 | > 100 mg/kg | 60.8 mg/kg | 268 mg/kg | 82.3 mg/kg |  |
| C/C(=N\N=C(/N)S)c1ccccc1 [PHENYL(METHYL)THIOSEMICARBAZONE] |  |  | 16.9 mg/kg |  |  | 4.33 |  |  | 73 mg/kg |  |  |
| NC(=O)N/N=C/C=C/c1ccccc1 [PHENYLETHENYLSEMICARBAZONE] | 2.01 | 48.9 mg/kg | 11.5 mg/kg | 1.16 | 84.7 mg/kg | > 43.5 | > 120 mg/kg |  | > 500 mg/kg | 98.2 mg/kg |  |
| NC(=O)N/N=C/CCc1ccccc1 [PHENYLETHYLSEMICARBAZONE] | 1.54 | 47 mg/kg | 36.4 mg/kg | 0.92 | 78.6 mg/kg | 9.16 | > 120 mg/kg |  | 334 mg/kg | 72.3 mg/kg |  |
| NC(=O)N/N=C/Cc1ccccc1 [PHENYLMETHYLSEMICARBAZONE] | 2.63 | 45.5 mg/kg | 42.8 mg/kg | 0.94 | 128 mg/kg | > 11.7 | 59.6 mg/kg | > 150 mg/kg | > 500 mg/kg | 120 mg/kg |  |
| NC(=O)N/N=C\c1ccccc1 [PHENYLSEMICARBAZONE] | 2.93 | 69.7 mg/kg |  | 1.6 | 127 mg/kg | 11.3 | 116 mg/kg | 104 mg/kg |  |  | TD50 at 1 h [15]: 254 mg/kg; TD50 at 0.25 h [19]: 204 mg/kg; ED50 (Rattus norvegicus [21]): 22.5 mg/kg |
| NC(=S)N/N=C/c1ccccc1 [PHENYLTHIOSEMICARBAZONE] |  |  | 12.8 mg/kg |  |  | > 15.6 |  |  | > 200 mg/kg |  |  |
